The subject of series [1] is Human immunodeficiency virus 1. Put plainly: Antiviral activity against HIV1 3B laboratory isolate assessed as inhibition of virus-induced cytopathogenicity by MTT assay. In kind it is functional, organism-based. The settings on record: Human immunodeficiency virus 1, 3B. The gist of the method: (§1)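 Infection of PM1/CCR5 cells; tropism/subtype of each strain: IIIB X4 Sub B, 89.6 dual Sub B, KYAG and fTOI R5 Sub B (primary isolates). Viability read by MTT. […] Means of at least three experiments; tested up to 100 uM.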

For series [2], the system named is Human immunodeficiency virus 1. Put plainly: Antiviral activity against HIV1 89.6 laboratory isolate assessed as inhibition of virus-induced cytopathogenicity by MTT assay. It is filed as functional, organism-based. The settings on record: Human immunodeficiency virus 1, isolate 89.6. The gist of the method: as §1
Background: Cytopathic effects are the visible damage that an infection or toxin causes in cultured cells.

The test system of series [3] is Human immunodeficiency virus 1. Put plainly: Antiviral activity against HIV1 KYAG primary isolate assessed as inhibition of virus-induced cytopathogenicity by MTT assay. The conditions noted are these: Human immunodeficiency virus 1, KYAG. It is filed as functional, organism-based. The gist of the method:
as §1

A short description of series [4]: Cytotoxicity against mock-infected CCR5 expressing human PM1 cells by MTT assay. It is filed as cell-based. In general terms: Formazan colour is commonly taken as a measure of viable cells.
Series [5] concerns Human immunodeficiency virus 1. Put plainly: Antiviral activity against HIV1 fTOI primary isolate assessed as inhibition of virus-induced cytopathogenicity by MTT assay. In kind it is functional, organism-based. The settings on record: Human immunodeficiency virus 1, fTOI. The gist of the method: as §1
Series [6] concerns PM1. Put plainly: Inhibition of gp120 binding to CD4 in HIV1 JR-FL infected human PM1 cells assessed as binding of anti-envelope CD4-induced monoclonal antibody 4C11 to envelope expressing cell surface at 100 uM pretreated 15 mins before 4C11 addition by FACS analysis. The conditions noted are these: Human immunodeficiency virus 1. In kind it is cell-based. The gist of the method: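 PM1 cells chronically infected with JR-FL (R5, Sub B) preincubated 15 min with compound at 100 uM (sCD4 11 nM as reference), then anti-HIV-1 mAb 4C11 at 4 °C for 15 min. After PBS wash, stained with FITC goat anti-human IgG; flow cytometry on gated PM1 cells, anti-CD19 control antibody; read as 4C11 mean fluorescence intensity. Minimum two independent experiments.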
On the technique in general: Flow cytometry measures light scatter and fluorescence of single cells or particles in a stream.

A short description of series [7]: Inhibition of HIV1 gp120 binding to CD4. Also noted: species or system Human immunodeficiency virus 1.

Data on eight compounds can be found in ChEMBL document CHEMBL1153139, “CD4 mimics targeting the mechanism of HIV entry” (Bioorg Med Chem Lett, 2010).

The source made the active and inactive calls. The rule behind the calls is not given here.

As usually defined, the IC50 is the concentration that gives 50% inhibition. What is called CC50 is the concentration that lowers cell viability or growth by half. A higher CC50 goes with better tolerance by the cells. Usually Kd stands for the concentration at which binding is half-saturated. Higher therefore signals a looser complex.

`CC1(C)CC(NC(=O)C(=O)Nc2ccc(F)cc2)CC(C)(C)N1`: the IC50 in series [1] is 61 µM; in series [2], 81 µM; in series [3], > 100 µM. In series [4], this compound came in with a CC50 of 320 µM.

With `CC1(C)CC(NC(=O)C(=O)Nc2ccccc2)CC(C)(C)N1`, the IC50 in series [1] is > 100 µM; in series [2], > 100 µM; in series [5], 81 µM; in series [3], > 100 µM. The same compound showed a CC50 in series [4] of 350 µM. Besides, the result in series [6] was inactive.

For the compound `Cc1ccc(NC(=O)C(=O)NC2CC(C)(C)NC(C)(C)C2)cc1`, the IC50 in series [1] was determined as 23 µM; in series [2], 41 µM; in series [5] it was 16 µM; in series [3], 51 µM. The result in series [6] was Active.

`CC1(C)CC(NC(=O)C(=O)Nc2ccc(Br)cc2)CC(C)(C)N1` gave a Kd in series [7] of 2.2 µM. Further, the figures for the IC50 in series [1] and in series [2] were 4 µM and 9 µM, respectively. The CC50 in series [4] is 150 µM.

In the case of `CC1(C)CC(NC(=O)C(=O)Nc2ccc(Cl)cc2)CC(C)(C)N1`, the IC50 is 8 µM in series [1], 10 µM in series [2], 5 µM in series [5] and > 30 µM in series [3]. The same compound showed a cytotoxic concentration (CC50) in series [4] of 170 µM. Further, the result in series [6] was Active.

For the compound `CC1(C)CC(NC(=O)C(=O)Nc2ccc([N+](=O)[O-])cc2)CC(C)(C)N1`, the IC50 in series [2] is 42 µM. For the same compound, the cytotoxic concentration (CC50) in series [4] stood at 230 µM.

Turning to `COc1ccc(NC(=O)C(=O)NC2CC(C)(C)NC(C)(C)C2)cc1`, the IC50 in series [1], in series [2] and in series [3] was > 100 µM throughout. The compound also had a 50% cytotoxic concentration (CC50) in series [4] of 340 µM.

As for `CC1(C)CC(NC(=O)C(=O)Nc2ccc(C(F)(F)F)cc2)CC(C)(C)N1`, the IC50 in series [2] turned out to be 27 µM. In addition, in series [4], the midpoint of cytotoxicity, the CC50, lay at 72 µM.
